Assay outcomes as filed in PubChem BioAssay.
MPTP inh: permeability transition pore inhibition; 1.4% of 360,000 active; inhibition, % at 10 µM; AID 602449; isolated mouse mitochondria, Ca2+ swelling absorbance, 30 min;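 active means inhibition of 50% or more, scaled per plate between neutral and stimulator controls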;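 further: 0% = DMSO wells given calcium and 100% = 1 mM EGTA wells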
MIN6 prolif: inducers of beta-cell replication in MIN6 cells. MIN6 cells proliferation, ATPlite luminescence, 48 h; cells starved in 0.2% serum; 100% = growth in 10% serum. proliferation, % at 10 µM. 0.29% of 330,000 active;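 active means compounds whose signal lies at least 3.5 SD above the mean of all wells on their plate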;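 further: 0% = DMSO-treated cells in low-serum medium and 100% = 10% serum control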
Granule exo inh: blocks lytic granule exocytosis | TALL-104 LAMP-1 surface exposure, flow cytometry; cells stimulated with thapsigargin and PMA | inhibition, % at 10 µM | 0.66% of 360,000 active;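 active means inhibition above about 55%, limit read from the data; inconclusive means no clear call, values can overlap the other calls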
UBC13 inh: inhibitors of human UBC13 polyubiquitin chain formation | 0.47% of 330,000 active | P61088 | inhibition, % at 20 µM | TR-FRET | AID 485273; in the data active means inhibition above about 45%, passing the limit was not always enough; inconclusive means no clear call, values can overlap the other calls
Target sequence (P61088 whole entry, looked up): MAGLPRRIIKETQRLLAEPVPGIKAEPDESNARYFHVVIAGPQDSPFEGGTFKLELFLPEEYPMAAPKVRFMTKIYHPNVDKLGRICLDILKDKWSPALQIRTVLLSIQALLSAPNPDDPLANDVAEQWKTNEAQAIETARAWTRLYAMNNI
iPSC survival up: hiPSC single-cell survival enhancement; ATPlite luminescence; 100% = ROCK inhibitor wells, 0% = DMSO; survival enhancement, % at 20 µM; 0.044% of 360,000 active; in the data active means survival enhancement above about 18%;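 further: cells exposed to compounds for 16 hours before the ATP read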
Apaf-1 inh: inhibitors of human Apaf-1 apoptosome. inhibition, % at 20 µM. 0.71% of 330,000 active. reconstituted apoptosome caspase-3 activity, DEVD-Rh110 fluorescence. O14727; active means inhibition of at least 40% at 20 µM;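 further: plate controls were DMSO wells for no effect and DEVD-CHO caspase inhibitor wells for full effect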
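System: Apoptosome proteins | Medium: Hepes pH 7.5 with detergent and BSA | Also added: Cytochrome c trigger plus (Z-DEVD)2-Rh110 caspase-3 substrate | Incubation: 30 min compound preincubation, 50 min activation, room temperature | Detection: Rhodamine 110 fluorescence at Ex 480/Em 540 nm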
Casp3 UBC13 ctr: inhibits human caspase-3 in UBC13 counter-screen | shares compounds with UBC13 inh | Recombinant caspase-3, Caspase-Glo 3/7 luminescence, 60 min | inhibition, % at 20 µM | 4% of 1,400 active | AID 488856;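 active means mean inhibition across replicates above about 26%, limit read from the data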;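 further: plate controls were DMSO with caspase-3 for no effect and DMSO wells lacking enzyme for full effect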
Target sequence (P42574 whole entry, looked up): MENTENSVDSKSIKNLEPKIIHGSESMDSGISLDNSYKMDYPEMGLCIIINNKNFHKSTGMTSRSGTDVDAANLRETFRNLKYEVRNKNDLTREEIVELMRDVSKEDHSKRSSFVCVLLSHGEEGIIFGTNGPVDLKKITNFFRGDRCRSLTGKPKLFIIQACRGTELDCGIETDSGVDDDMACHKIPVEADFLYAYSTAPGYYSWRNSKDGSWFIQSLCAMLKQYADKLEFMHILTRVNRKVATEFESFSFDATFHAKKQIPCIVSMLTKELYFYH
UBC13 confirm: confirmation of human UBC13 polyubiquitin inhibitors. UBC13 polyubiquitination, TR-FRET, biochemical. inhibition, % at 10 µM. 68% of 1,400 active. shares compounds with UBC13 inh; in the data active means inhibition above about 45%; inconclusive means no clear call, values can overlap the other calls
* hit, by the source's call. A selection: hits, their analogues and other compounds. The true share with any hit is near 3%.

What do the screens show for `CC(C)(C)NC(=O)C[C@H]1C[C@H](C(=O)N2CCOCC2)[C@@]2(CCC3CCCC3)c3[nH]c4cc(-c5ccco5)ccc4c3CCN2C1=O`?
MPTP inh: -0.7; Granule exo inh: 0.6; iPSC survival up: -2.3; Apaf-1 inh: 22.7

Results for CCOc1ccc(NC(=O)CCCOc2cc(=O)n(C)c3ccccc23)cc1 ?
MPTP inh: -0.1; MIN6 prolif: 0.1; Granule exo inh: 0.7; UBC13 inh: 73.8*; iPSC survival up: -0.1; Apaf-1 inh: 1.4; Casp3 UBC13 ctr: 3.8; UBC13 confirm: 76.1*

How did O=C(NCC1CCN(Cc2ccccc2F)CC1)C1CCCN(c2ncnc3c2nc2n3CCCCC2)C1 (configuration not stated) do in these assays?
MPTP inh: -2.1; MIN6 prolif: 0.6; Granule exo inh: 0.3; UBC13 inh: 46.7*; iPSC survival up: -0.5; Apaf-1 inh: 12.3; Casp3 UBC13 ctr: 1.4; UBC13 confirm: 60.3*

Results for CN1CCN(CC/C=C2/c3ccccc3Sc3ccc(S(=O)(=O)N(C)C)cc32)CC1 ?
MPTP inh: 1.6; MIN6 prolif: -7.6; Granule exo inh: -0.6; UBC13 inh: 55.0*; iPSC survival up: -1.1; Apaf-1 inh: 39.1; Casp3 UBC13 ctr: 1.2; UBC13 confirm: 25.6

What do the screens show for `Cc1ccc(C(=O)NC(C)c2ccc(-n3ccnc3)cc2)cc1S(=O)(=O)N1CCOCC1` (configuration not stated)?
MPTP inh: -2.1; MIN6 prolif: 4.0; Granule exo inh: 2.4; UBC13 inh: 73.0*; iPSC survival up: 0.0; Apaf-1 inh: 23.2; Casp3 UBC13 ctr: -0.9; UBC13 confirm: 101.6*

What do the screens show for `CCOc1ccc(C(=O)Nc2cc3c(cc2N2CCCC2)n(CC)c(=O)n3CC)cc1OCC`?
MPTP inh: -0.1; MIN6 prolif: 1.3; Granule exo inh: 0.5; UBC13 inh: -6.3; iPSC survival up: -0.5; Apaf-1 inh: 9.8

How did O=C(Nc1ccc(F)c(Cl)c1)C1CCN(c2ncnc3c2nc2n3CCCCC2)CC1 do in these assays?
MPTP inh: -0.4; MIN6 prolif: -4.7; Granule exo inh: 3.0; UBC13 inh: 73.5*; iPSC survival up: -0.3; Apaf-1 inh: -4.4; Casp3 UBC13 ctr: 5.7; UBC13 confirm: 75.4*

What do the screens show for `C#CCNC(=O)c1cc2c(Br)ccc(Br)c2nc1N`?
MPTP inh: 0.8; Granule exo inh: -6.6; iPSC survival up: -0.7

How did CCCn1c2ccccc2c2nc3ccccc3nc21 do in these assays?
MPTP inh: -0.5; MIN6 prolif: -0.6; Granule exo inh: 0.6; UBC13 inh: 46.6*; iPSC survival up: -2.7; Apaf-1 inh: 19.3; Casp3 UBC13 ctr: 5.2; UBC13 confirm: 40.8

How did COc1cccc2[nH]c3c(Cl)ncnc3c12 do in these assays?
MPTP inh: -1.6; MIN6 prolif: 0.0; Granule exo inh: -1.3; UBC13 inh: 15.5; iPSC survival up: 3.3; Apaf-1 inh: -4.2

How did CC(=O)c1ccc(OCCCCOc2ccc(C(C)=O)cc2)cc1 do in these assays?
MPTP inh: 0.6; MIN6 prolif: -2.2; Granule exo inh: 0.0; UBC13 inh: -5.7; iPSC survival up: -0.1; Apaf-1 inh: -5.0

What do the screens show for `CCOC(=O)/C(=C\c1cccc(O)c1)c1nc2sc(C)c(C)c2c(=O)[nH]1`?
MPTP inh: -0.4; MIN6 prolif: -6.2; Granule exo inh: 13.9; UBC13 inh: 67.4*; iPSC survival up: -1.1; Apaf-1 inh: -3.5; Casp3 UBC13 ctr: -1.0; UBC13 confirm: 65.5*

Results for Cc1nc(N)sc1C(=O)NN ?
MPTP inh: 1.0; MIN6 prolif: -1.0; Granule exo inh: -8.9; UBC13 inh: 49.4*; iPSC survival up: 0.3; Apaf-1 inh: -0.2; Casp3 UBC13 ctr: 7.9; UBC13 confirm: 34.8

Results for O=C(O)[C@H]1CCCC[C@H]1C(=O)NCCc1ccccc1 ?
MPTP inh: -2.3; MIN6 prolif: -0.4; Granule exo inh: 3.4; UBC13 inh: 67.1*; iPSC survival up: -1.2; Apaf-1 inh: -17.8; Casp3 UBC13 ctr: -0.3; UBC13 confirm: 8.6

Results for Cc1ccc(C)c(N2CCN(c3ncccc3[N+](=O)[O-])CC2)c1 ?
MPTP inh: -0.4; MIN6 prolif: -2.5; Granule exo inh: -11.2; UBC13 inh: -0.4; iPSC survival up: -0.3; Apaf-1 inh: 9.4

What do the screens show for `O=C(N/N=C/c1ccccn1)c1cc(-c2ccccc2Cl)n[nH]1`?
MPTP inh: -1.2; MIN6 prolif: -1.9; Granule exo inh: -0.5; UBC13 inh: 46.7*; iPSC survival up: 1.0; Apaf-1 inh: -2.0; Casp3 UBC13 ctr: -2.4; UBC13 confirm: 41.5

How did Oc1ccc(NC(=S)N=Nc2c(O)[nH]c3ccc(Br)cc23)cc1 do in these assays?
MPTP inh: 1.4; MIN6 prolif: -4.7; Granule exo inh: -2.2; UBC13 inh: inconclusive; iPSC survival up: 2.0; Apaf-1 inh: 15.6

Results for CCO[C@H]1OC(C(=O)NCc2ccccc2)=C[C@@H](c2ccccc2)[C@@H]1CCCO ?
MPTP inh: 0.1; MIN6 prolif: 0.4; Granule exo inh: 19.8; UBC13 inh: 50.3*; iPSC survival up: 0.1; Apaf-1 inh: 5.8; Casp3 UBC13 ctr: -0.1; UBC13 confirm: 9.9

Results for CC(=O)Nc1ccc(C)c([N+](=O)[O-])c1 ?
MPTP inh: -1.0; MIN6 prolif: -0.3; Granule exo inh: 10.3; UBC13 inh: -3.0; iPSC survival up: 0.0; Apaf-1 inh: -3.5

What do the screens show for `C=CCn1c(NC(=O)c2ccc(C)cc2)nc2ccccc21`?
MPTP inh: 0.5; MIN6 prolif: -2.6; Granule exo inh: 4.4; UBC13 inh: 46.5*; iPSC survival up: -0.7; Apaf-1 inh: -0.1; Casp3 UBC13 ctr: -7.9; UBC13 confirm: inconclusive

Results for O=C(Nc1ccccc1)N1CCN(c2nc(-c3ccccc3)ns2)CC1 ?
MPTP inh: 35.2; MIN6 prolif: -2.2; Granule exo inh: 19.8; UBC13 inh: 49.2*; iPSC survival up: -0.8; Apaf-1 inh: -9.7; Casp3 UBC13 ctr: -1.2; UBC13 confirm: 63.1*

How did Cc1nnc2n(-c3ccccc3)c(=O)c3c4c(sc3n12)COC(C(C)C)C4 (configuration not stated) do in these assays?
MPTP inh: -5.9; MIN6 prolif: -2.4; Granule exo inh: -5.4; UBC13 inh: 0.6; iPSC survival up: 5.0; Apaf-1 inh: 8.6

Results for CC(=O)c1cccc(NC(=O)CSC(=O)c2ccccc2)c1 ?
MPTP inh: 0.5; MIN6 prolif: 0.0; Granule exo inh: 11.9; UBC13 inh: 8.8; iPSC survival up: -0.9; Apaf-1 inh: -6.2

What do the screens show for `CCC1Cc2[nH]c(=S)[nH]c(=O)c2C(c2ccc(Cl)cc2)O1` (configuration not stated)?
MPTP inh: -0.8; Granule exo inh: -5.0; iPSC survival up: -0.1
